Measurements published in ChEMBL document CHEMBL4033788, “Novel Ligustrazine-Based Analogs of Piperlongumine Potently Suppress Proliferation and Metastasis of Colorectal Cancer Cells in Vitro and in Vivo” (J Med Chem, 2018).
Activity calls are given as the source filed them. The calls are words filed in the database; no cut-off is given here.

Assays:
[1] = target: T1, Catenin beta-1 (Homo sapiens) (UniProt P35222); experiment: Inhibition of TGF-beta1-regulated decrease in cytoplasmic beta-catenin in human HCT116 cells at 2 to 50 nM after 48 hrs by Western blot analysis; type: cell-based
T1 sequence (whole entry): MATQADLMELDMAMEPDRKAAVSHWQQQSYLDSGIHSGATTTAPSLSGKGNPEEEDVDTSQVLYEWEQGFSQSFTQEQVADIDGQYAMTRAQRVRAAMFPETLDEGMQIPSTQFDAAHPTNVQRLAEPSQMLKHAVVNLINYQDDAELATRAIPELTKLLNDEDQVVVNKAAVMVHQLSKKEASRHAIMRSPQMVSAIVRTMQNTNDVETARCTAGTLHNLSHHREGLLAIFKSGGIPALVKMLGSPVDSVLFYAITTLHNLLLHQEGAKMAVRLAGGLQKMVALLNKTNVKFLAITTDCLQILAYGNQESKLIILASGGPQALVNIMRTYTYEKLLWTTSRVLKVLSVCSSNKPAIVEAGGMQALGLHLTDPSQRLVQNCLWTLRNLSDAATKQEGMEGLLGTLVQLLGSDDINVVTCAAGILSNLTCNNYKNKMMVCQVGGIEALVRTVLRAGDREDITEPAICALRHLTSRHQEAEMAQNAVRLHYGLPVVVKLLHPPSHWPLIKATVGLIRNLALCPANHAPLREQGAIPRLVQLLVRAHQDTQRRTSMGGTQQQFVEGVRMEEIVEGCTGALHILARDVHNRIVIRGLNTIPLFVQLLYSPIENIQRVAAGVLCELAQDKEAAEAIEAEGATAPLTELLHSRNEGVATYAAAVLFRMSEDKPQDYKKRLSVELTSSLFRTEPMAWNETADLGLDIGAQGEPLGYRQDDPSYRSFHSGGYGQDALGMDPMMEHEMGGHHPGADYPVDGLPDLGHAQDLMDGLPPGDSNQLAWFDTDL
How it was run: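 Cytoplasmic and nuclear β-catenin were measured by Western blot in HCT-116 cells given TGF-β1 (10 ng/mL) for 48 h, with or without compound, against 0.1% DMSO vehicle. Lysates (20 μg/lane) were run on 7.5% gels and transferred to PVDF, with Lamin A among the antibodies used. Blots were read by ECL and densitometry, n = 3 independent experiments.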

Mus musculus = experiment: Toxicity in BALB/c nude mouse xenografted with human HCT116 cells assessed as mortality at 2 to 4 mg/kg, ip administered thrice a week for 6 consecutive weeks; type: organism-based; settings: in vivo
How it was run: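 Lung metastasis model: HCT-116 cells in serum-free medium injected into tail vein of BALB/c nude mice, then randomized and given vehicle or compound ip (1, 2 or 4 mg/kg) three times a week. Body weight recorded weekly, survival monitored (n = 6); mice sacrificed after 40 days and lungs examined by H&E histology.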

[2] = Acute toxicity in ICR mouse assessed as survival rate at 50 mg/kg, ip administered for 14 days relative to control; type: organism-based; settings: in vivo

For `Cc1nc(C)c(/C=C/C(=O)N2CCC=C(Cl)C2=O)nc1C`, which inhibition [1] is on record?
The inhibition was “Active”.

And the Activity (Mus musculus)?
The Activity was “Non-Toxic”.

What about the survival at 336 h [2] of the same compound?
Its survival at 336 h is 100%.
